Broadly, the Ki is the dissociation constant of the complex between target and ligand, obtained from inhibition or displacement. As a reminder, the IC50 is the midpoint of a concentration-inhibition curve.

Molecules are shown by their SMILES.

Consider 10 compounds from ChEMBL document CHEMBL1157752, “Lessons learned from herbal medicinal products: the example of St. John's Wort (perpendicular)” (J Nat Prod, 2010).

In series [1] the test system is Rattus norvegicus. The experiment in a line: Antidepressant activity in rat assessed as immobility time at 0.6 mg/kg, po by forced swimming test (reference value: 150.3 +/- 11.1 sec). Type of series: functional.
Series [2] deals with Rattus norvegicus. As to the kind of experiment: Antidepressant activity in rat assessed as immobility time at 1.3 mg/kg, po by forced swimming test (reference value: 150.3 +/- 11.1 sec). Type of series: functional. The method in brief:
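Rats received single compounds by mouth in a Porsolt forced swimming test. The read-out was immobility time in seconds, compared with a saline control, with imipramine 20 mg/kg po as the reference antidepressant. Values are mean ± SEM, n = 10 per group.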

Series [3] relates to Rattus norvegicus. The experiment in a line: Antidepressant activity in rat assessed as immobility time at 0.08 mg/kg, po by forced swimming test (reference value: 158.7 +/- 8.9 sec). In kind it is functional. The essentials: (§1)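 Rat forced swimming test (Porsolt): test substances given orally, and immobility time in seconds is recorded as mean ± SEM. Imipramine serves as the reference antidepressant.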

The test system of series [4] is Rattus norvegicus. The experiment in a line: Antidepressant activity in rat assessed as immobility time at […], po by forced swimming test (reference value: 158.7 +/- 8.9 sec). In kind it is functional.
Series [5] has as its system Rattus norvegicus. The experiment in a line: Antidepressant activity in rat assessed as immobility time at 0.5 mg/kg, po by forced swimming test (reference value: 158.7 +/- 8.9 sec). In kind it is functional. The essentials:
as §1

Series [6] has as its target D(3) dopamine receptor (Homo sapiens, UniProt P35462). As to the kind of experiment: Binding affinity to dopamine D3 receptor.
In series [7] the target is T1, Corticotropin-releasing factor receptor 1 (Homo sapiens, UniProt P34998).
T1 sequence (P34998 whole entry): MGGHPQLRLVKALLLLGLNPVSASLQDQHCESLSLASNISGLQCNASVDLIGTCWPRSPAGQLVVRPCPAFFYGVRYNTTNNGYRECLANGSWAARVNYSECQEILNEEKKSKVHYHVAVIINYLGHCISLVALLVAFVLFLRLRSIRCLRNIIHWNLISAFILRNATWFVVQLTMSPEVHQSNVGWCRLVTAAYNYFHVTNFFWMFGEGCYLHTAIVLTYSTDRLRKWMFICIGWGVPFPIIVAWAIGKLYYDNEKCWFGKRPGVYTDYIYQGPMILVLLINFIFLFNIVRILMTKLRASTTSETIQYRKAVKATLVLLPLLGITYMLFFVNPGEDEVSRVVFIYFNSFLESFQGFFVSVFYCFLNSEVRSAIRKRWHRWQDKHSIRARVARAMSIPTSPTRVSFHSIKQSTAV
The experiment in a line: Inhibition of CRF1 receptor.

For series [8], the target named is T1, Corticotropin-releasing factor receptor 1. The experiment in a line: Inhibition of recombinant CRF1 receptor expressed in CHO cells assessed as inhibition of CRF-induced cAMP formation. Type of series: functional, cell-based. Background: cAMP levels reflect the balance of adenylyl cyclase and phosphodiesterase activity.
For series [9], the system named is Rattus norvegicus. As to the kind of experiment: Reduction in corticotropin-releasing hormone mRNA expression in rat hyphalamic paraventricular nucleus at 0.2 mg/kg, po, qd for 8 weeks. Type of series: functional. The arrangement: scale not given: the % may be the effect or the level left.
For series [10], the system named is Rattus norvegicus. The experiment in a line: Reduction in %5HT1A receptor mRNA expression in rat hippocampus at 0.2 mg/kg, po, qd for 8 weeks. In kind it is functional. The arrangement: scale not given: the % may be the effect or the level left.
Series [11] can be described thus: Plasma concentration in po dosed rat after 270 mins. Type of series: ADME, organism-based. The essentials: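 Rats were fed the pure compound orally, and plasma concentration was followed over time, including the 270 min point. AUC was expressed relative to the compound given alone, set at 100%.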
Series [12] can be described thus: Permeability across apical to basolateral side in human Caco-2 cells. In kind it is ADME, cell-based. The following applies: read-out: permeability. The method in brief:
(§2)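 Caco-2 colon adenocarcinoma cells were grown as monolayers in Transwell chambers, and compound was dosed to the apical or the basolateral side. Transport was measured apical to basolateral (absorption) and basolateral to apical (efflux). The result is given as apparent permeability in cm/s.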
A general note: Caco-2 monolayers are a common model of the intestinal barrier.

Series [13] can be described thus: Permeability across basolateral to apical side in human Caco-2 cells. In kind it is ADME, cell-based. The note with it: read-out: permeability. The essentials: as §2
In series [14] the target is Cytochrome P450 3A4 (Homo sapiens, UniProt P08684).
Series [15] addresses Delta-type opioid receptor (Homo sapiens, UniProt P41143). The experiment in a line: Binding affinity to delta opioid receptor.
For series [16], the target named is T2, Alpha-2C adrenergic receptor (Homo sapiens, UniProt P18825).
T2 sequence (P18825 whole entry): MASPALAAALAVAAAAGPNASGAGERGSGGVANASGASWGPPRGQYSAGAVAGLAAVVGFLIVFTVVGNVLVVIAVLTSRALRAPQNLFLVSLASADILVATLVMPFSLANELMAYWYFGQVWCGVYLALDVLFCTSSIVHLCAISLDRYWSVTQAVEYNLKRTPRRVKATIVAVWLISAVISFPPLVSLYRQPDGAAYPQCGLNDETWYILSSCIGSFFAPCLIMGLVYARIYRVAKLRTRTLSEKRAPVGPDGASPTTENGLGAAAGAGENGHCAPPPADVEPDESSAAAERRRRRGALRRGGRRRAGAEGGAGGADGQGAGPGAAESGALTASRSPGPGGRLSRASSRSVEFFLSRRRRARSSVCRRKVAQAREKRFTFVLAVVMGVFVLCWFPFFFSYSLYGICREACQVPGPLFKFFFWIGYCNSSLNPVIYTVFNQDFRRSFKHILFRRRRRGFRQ
The experiment in a line: Binding affinity to adrenergic alpha2c receptor.

For series [17], the target named is T3, D(4) dopamine receptor (Homo sapiens, UniProt P21917).
T3 sequence (P21917 whole entry): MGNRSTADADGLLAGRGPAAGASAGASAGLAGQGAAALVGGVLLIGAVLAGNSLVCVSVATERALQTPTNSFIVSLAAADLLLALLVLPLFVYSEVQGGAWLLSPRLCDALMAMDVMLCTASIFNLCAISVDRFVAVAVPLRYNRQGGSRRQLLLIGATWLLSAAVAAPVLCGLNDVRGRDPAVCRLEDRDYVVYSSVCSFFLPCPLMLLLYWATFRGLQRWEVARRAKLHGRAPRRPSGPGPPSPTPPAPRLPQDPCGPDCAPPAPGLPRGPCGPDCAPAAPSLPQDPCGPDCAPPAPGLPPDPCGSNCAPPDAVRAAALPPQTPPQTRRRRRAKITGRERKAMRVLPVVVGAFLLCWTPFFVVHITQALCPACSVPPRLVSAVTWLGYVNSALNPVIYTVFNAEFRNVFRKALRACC
The experiment in a line: Binding affinity to dopamine D4 receptor.

The test system of series [18] is Rattus norvegicus. The experiment in a line: Antidepressant activity in rat assessed as immobility time at 0.6 mg/kg, po by forced swimming test (reference value: 169.6 +/- 19 sec). Type of series: functional. The method in brief: as §1
Series [19] has as its system Rattus norvegicus. The experiment in a line: Antidepressant activity in rat assessed as immobility time at 1.3 mg/kg, po by forced swimming test (reference value: 169.6 +/- 19 sec). Type of series: functional. The essentials: as §1
Series [20] relates to Rattus norvegicus. The experiment in a line: Antidepressant activity in rat assessed as immobility time at 2.6 mg/kg, po by forced swimming test (reference value: 169.6 +/- 19 sec). Type of series: functional. The method in brief:
as §1

Series [21] has as its system Rattus norvegicus. The experiment in a line: Antidepressant activity in rat assessed as immobility time at 5.2 mg/kg, po by forced swimming test (reference value: 169.6 +/- 19 sec). Type of series: functional. The method in brief: as §1
Series [22] deals with Rattus norvegicus. The experiment in a line: Antidepressant activity in rat assessed as immobility time at 7.6 mg/kg, po by forced swimming test (reference value: 169.6 +/- 19 sec). In kind it is functional. The essentials:
as §1

The subject of series [23] is Rattus norvegicus. The experiment in a line: Antidepressant activity in rat assessed as immobility time at 20 mg/kg, po by forced swimming test (reference value: 158.7 +/- 8.9 sec). Type of series: functional. The essentials: as §1
In series [24] the test system is Rattus norvegicus. The experiment in a line: Antidepressant activity in rat assessed as immobility time at 20 mg/kg, po by forced swimming test (reference value: 169.6 +/- 19 sec). Type of series: functional. The method in brief: as §1
The subject of series [25] is Rattus norvegicus. As to the kind of experiment: Antidepressant activity in rat assessed as immobility time at 20 mg/kg, po by forced swimming test (reference value: 150.3 +/- 11.1 sec). In kind it is functional. The method in brief: as §1
The test system of series [26] is Rattus norvegicus. The experiment in a line: Antidepressant activity in rat assessed as immobility time at 20 mg/kg, po by forced swimming test (reference value: 138.6 +/- 12 sec). In kind it is functional.

Chain of Cytochrome P450 3A4 (P08684 whole entry): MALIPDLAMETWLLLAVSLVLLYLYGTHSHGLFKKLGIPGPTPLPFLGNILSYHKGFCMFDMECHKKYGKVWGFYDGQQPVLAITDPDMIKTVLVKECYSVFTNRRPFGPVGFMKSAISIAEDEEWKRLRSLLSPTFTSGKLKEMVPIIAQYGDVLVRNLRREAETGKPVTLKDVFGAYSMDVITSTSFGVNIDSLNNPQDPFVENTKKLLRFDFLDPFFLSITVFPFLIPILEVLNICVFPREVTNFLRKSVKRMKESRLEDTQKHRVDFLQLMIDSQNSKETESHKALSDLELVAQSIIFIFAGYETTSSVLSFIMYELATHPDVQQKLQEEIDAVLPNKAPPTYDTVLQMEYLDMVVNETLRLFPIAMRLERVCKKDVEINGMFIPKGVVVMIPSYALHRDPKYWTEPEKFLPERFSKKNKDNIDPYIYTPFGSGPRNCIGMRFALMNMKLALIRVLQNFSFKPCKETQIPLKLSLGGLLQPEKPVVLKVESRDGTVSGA
Chain of D(3) dopamine receptor (P35462 whole entry): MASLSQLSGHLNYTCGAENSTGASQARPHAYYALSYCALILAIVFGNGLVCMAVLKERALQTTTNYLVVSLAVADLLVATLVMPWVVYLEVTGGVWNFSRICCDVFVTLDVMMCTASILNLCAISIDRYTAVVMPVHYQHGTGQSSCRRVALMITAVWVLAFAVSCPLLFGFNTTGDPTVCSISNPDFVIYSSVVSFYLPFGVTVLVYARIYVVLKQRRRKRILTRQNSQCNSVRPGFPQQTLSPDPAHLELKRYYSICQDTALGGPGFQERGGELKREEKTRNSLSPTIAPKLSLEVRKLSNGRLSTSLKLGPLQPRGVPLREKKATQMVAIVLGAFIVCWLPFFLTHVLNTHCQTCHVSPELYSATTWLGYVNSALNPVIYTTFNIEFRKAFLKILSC
Chain of Delta-type opioid receptor (P41143 whole entry): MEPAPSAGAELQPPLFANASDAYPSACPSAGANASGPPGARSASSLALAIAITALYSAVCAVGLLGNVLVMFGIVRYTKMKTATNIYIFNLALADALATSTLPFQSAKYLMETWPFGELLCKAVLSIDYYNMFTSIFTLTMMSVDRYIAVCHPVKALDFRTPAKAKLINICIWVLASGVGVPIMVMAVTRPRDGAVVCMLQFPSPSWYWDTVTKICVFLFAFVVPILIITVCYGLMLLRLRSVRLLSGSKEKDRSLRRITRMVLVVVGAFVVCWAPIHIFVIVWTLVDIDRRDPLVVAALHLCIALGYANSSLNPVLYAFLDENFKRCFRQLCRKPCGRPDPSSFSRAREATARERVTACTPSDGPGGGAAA

Regarding `C[C@@H]1O[C@@H](Oc2c(-c3ccc(O)c(O)c3)oc3cc(O)cc(O)c3c2=O)[C@H](O)[C@H](O)[C@H]1O` [QUERCITRIN], the Time in series [1] worked out at 149.9 s; in [2], 162.3 s.
On to `O=c1c(O[C@@H]2O[C@H](CO)[C@@H](O)[C@H](O)[C@H]2O)c(-c2ccc(O)c(O)c2)oc2cc(O)cc(O)c12` [ISOQUERCETIN], for which the Time in series [1] came to 100.4 s.
For `Cc1cc(O)c2c(=O)c3c(O)cc(O)c4c5c(O)cc(O)c6c(=O)c7c(O)cc(C)c8c1c2c(c34)c(c78)c65` [HYPERICIN], the figures for the Time in series [3], in series [4] and in [5] were 154.7 s, 110.2 s and 147.8 s, respectively. In addition, in series [6], the Ki was determined as 34.5 nM. Moreover, the IC50 is 300 nM in [7], 300 nM in series [8] and 8700 nM in series [14]. The figures for the Activity in series [9] and in series [10] were 16% and 11%, respectively. The same compound displayed a concentration at 4.5 h in series [11] of 6 ng/mL. The Papp A→B in [12] came out at 0.25 ×10⁻⁶ cm/s. Further, the Papp B→A in series [13] stood at 12 ×10⁻⁶ cm/s.
As for `O=c1cc(-c2ccc(O)c(-c3c(O)cc(O)c4c(=O)cc(-c5ccc(O)cc5)oc34)c2)oc2cc(O)cc(O)c12` [AMENTOFLAVONE], in series [15], the Ki came to 36.5 nM.
In [14], `O=c1c(-c2c(O)cc(O)c3c(=O)cc(-c4ccc(O)cc4)oc23)c(-c2ccc(O)cc2)oc2cc(O)cc(O)c12` returned an IC50 of 80 nM.
For `C[C@@H]1O[C@@H](O[C@H]2C(=O)c3c(O)cc(O)cc3O[C@@H]2c2ccc(O)c(O)c2)[C@H](O)[C@H](O)[C@H]1O` [ASTILBIN], the Time in series [1] is 148.6 s; in series [2], 163.7 s.
Consider `O=C(O)[C@H]1O[C@@H](Oc2c(-c3ccc(O)c(O)c3)oc3cc(O)cc(O)c3c2=O)[C@H](O)[C@@H](O)[C@@H]1O` [MIQUELIANIN], for which the Ki in series [16] amounted to 4060 nM.
`O=c1c(O)c(-c2ccc(O)c(O)c2)oc2cc(O)cc(O)c12` [QUERCETIN] displayed a Ki in series [17] of 7850 nM.
On to `O=c1c(O[C@@H]2O[C@H](CO)[C@H](O)[C@H](O)[C@H]2O)c(-c2ccc(O)c(O)c2)oc2cc(O)cc(O)c12` [HYPEROSIDE], for which the Time in series [18] is given as 101.2 s; in series [19], 109.5 s; in series [20] it was 133.7 s; in series [21], 149.2 s; in series [22], 158.8 s.
Take `CN(C)CCCN1c2ccccc2CCc2ccccc21` [IMIPRAMINE]: the Time in series [23] was 97.1 s; in series [24] it was 95.4 s; in series [25] it was 86.1 s; in series [26] it was 77.5 s.
